Measured values as given in publication PMC6378121 (Bioorganic chemistry, 2018).
Like-named read-outs stand apart in the source and are kept apart here.

Assays:
P-gp = settings: cited from earlier work
PARP-1 = PARP-1 (Homo sapiens, UniProt P09874); experiment: PARP-1 radioligand binding assay with [125I]KX1 in OVCAR8 cells
In short: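 OVCAR8 ovarian cancer cells (BRCA1 methylated) seeded at 40,000 cells/well 24 h before the assay. Test compound diluted in RPMI (100 μM–0.064 nM), added with the [125I]KX1 radioligand, equilibrated 1 hr, then washed with PBS. Wells counted on a gamma counter. IC50 from non-linear sigmoidal dose-response fit, n=3; dose ranges were adjusted between repeats.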

recombinant human P-gp = recombinant human P-gp (Homo sapiens, UniProt P08183); experiment: Pgp-Glo assay; settings: for Luminescence from unmetabolized ATP (P-gp ATPase stimulation or inhibition): 20 μM compound, 5 mM ATP, 1 hr at 37°C, normalized to Na3VO4
Sequence of recombinant human P-gp (P08183 whole entry): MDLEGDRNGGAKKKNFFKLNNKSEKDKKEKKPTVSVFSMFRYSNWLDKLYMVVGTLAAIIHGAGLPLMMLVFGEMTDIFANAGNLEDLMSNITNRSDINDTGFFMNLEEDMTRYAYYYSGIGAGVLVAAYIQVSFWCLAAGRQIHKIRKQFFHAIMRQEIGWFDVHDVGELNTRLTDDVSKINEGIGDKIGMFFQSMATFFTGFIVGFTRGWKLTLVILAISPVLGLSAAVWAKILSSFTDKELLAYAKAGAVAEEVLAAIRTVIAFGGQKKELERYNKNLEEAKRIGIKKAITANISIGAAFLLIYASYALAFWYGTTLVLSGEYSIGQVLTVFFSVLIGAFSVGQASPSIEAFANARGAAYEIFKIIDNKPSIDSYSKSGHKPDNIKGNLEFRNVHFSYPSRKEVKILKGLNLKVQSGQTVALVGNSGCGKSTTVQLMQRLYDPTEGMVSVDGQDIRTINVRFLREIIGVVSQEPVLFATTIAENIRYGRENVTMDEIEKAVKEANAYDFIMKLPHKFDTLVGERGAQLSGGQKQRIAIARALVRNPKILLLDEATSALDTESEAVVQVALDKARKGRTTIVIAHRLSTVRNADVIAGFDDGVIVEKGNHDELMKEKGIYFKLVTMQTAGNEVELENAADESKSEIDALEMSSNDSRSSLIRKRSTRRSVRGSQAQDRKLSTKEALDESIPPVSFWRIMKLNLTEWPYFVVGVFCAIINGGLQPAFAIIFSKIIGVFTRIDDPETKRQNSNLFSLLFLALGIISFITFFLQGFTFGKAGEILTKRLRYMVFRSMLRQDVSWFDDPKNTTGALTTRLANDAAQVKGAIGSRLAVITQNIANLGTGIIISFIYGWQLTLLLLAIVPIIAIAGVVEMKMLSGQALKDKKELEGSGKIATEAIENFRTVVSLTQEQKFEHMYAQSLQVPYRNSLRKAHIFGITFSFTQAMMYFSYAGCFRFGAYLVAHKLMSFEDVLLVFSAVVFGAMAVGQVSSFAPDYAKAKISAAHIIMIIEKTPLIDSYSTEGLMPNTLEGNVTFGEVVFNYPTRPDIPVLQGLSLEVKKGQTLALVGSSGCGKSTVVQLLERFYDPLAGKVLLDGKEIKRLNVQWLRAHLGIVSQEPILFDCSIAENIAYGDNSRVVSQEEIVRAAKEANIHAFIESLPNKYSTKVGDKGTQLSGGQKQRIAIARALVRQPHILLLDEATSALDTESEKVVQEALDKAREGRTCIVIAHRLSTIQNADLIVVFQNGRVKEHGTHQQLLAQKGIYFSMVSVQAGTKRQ

Sequence of PARP-1 (P09874 whole entry): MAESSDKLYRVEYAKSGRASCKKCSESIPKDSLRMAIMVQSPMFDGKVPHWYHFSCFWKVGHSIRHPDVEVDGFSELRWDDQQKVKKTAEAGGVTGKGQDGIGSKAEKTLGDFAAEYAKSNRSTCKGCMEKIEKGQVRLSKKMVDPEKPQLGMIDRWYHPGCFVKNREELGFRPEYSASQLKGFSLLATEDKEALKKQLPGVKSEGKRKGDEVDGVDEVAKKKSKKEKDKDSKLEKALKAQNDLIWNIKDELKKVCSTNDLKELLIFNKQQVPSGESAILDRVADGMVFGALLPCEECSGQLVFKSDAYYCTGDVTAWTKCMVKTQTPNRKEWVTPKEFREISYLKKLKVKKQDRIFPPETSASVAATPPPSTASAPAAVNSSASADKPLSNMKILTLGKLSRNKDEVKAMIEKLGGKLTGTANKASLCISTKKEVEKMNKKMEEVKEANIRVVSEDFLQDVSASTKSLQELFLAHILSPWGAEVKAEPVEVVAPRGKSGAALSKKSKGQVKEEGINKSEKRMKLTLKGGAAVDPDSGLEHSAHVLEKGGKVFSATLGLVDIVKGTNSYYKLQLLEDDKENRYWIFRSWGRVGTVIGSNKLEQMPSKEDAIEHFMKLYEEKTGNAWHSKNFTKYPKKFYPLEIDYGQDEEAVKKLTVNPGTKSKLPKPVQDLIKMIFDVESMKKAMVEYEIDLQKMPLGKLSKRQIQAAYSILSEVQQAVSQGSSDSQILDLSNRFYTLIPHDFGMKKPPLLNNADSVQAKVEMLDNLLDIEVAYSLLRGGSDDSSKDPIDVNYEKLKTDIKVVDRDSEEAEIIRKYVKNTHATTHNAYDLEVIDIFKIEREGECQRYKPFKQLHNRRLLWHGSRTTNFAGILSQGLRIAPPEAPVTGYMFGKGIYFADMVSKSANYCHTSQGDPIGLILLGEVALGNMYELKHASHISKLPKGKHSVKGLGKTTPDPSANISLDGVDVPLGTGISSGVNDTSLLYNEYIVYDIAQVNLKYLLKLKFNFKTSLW

Row | IC50 (PARP-1) [nM] | Luminescence from unmetabolized ATP (P-gp ATPase stimulation or inhibition) (recombinant human P-gp) | SMILES | further results
1 | – | – | C[C@]12CCCN1CC1=NNC(=O)c3cc(F)cc4[nH]c2c1c34 [BGB-290] | P-gp substrate status (P-gp): weak P-gp substrates
2 | – | – | COC1CCN(C(=O)c2cc(Cc3n[nH]c(=O)c4ccccc34)ccc2F)CC1 [Compound 2, AZD2461] | P-gp substrate status (P-gp): weak P-gp substrates; P-gp substrate status (P-gp; listed as AZD2461): poor P-gp substrate
3 | 10.7 ± 1.1 | – | O=C(c1cc(Cc2n[nH]c(=O)c3ccccc23)ccc1F)N1CC2(CC(OCCF)C2)C1 [Compound 9a, 4-(4-fluoro-3-(6-(2-fluoroethoxy)-2-azaspiro[3.3]heptane-2-carbonyl)benzyl)phthalazin-1(2H)-one] | –
4 | 7.5 ± 1.1 | – | O=C(c1cc(Cc2n[nH]c(=O)c3ccccc23)ccc1F)N1CC(OCCF)C1 [Compound 9b, 4-(4-fluoro-3-(3-(2-fluoroethoxy)azetidine-1-carbonyl)benzyl)phthalazin-1(2H)-one] | –
5 | 10.1 ± 1.1 | – | O=C(c1cc(Cc2n[nH]c(=O)c3ccccc23)ccc1F)N1CC[C@@H](OCCF)C1 [Compound 9c, (R)-4-(4-fluoro-3-(3-(2-fluoroethoxy)pyrrolidine-1-carbonyl)benzyl)phthalazin-1(2H)-one] | –
6 | 6.8 | – | O=C(c1cc(Cc2n[nH]c(=O)c3ccccc23)ccc1F)N1CC[C@H](OCCF)C1 [Compound 9d, (S)-4-(4-fluoro-3-(3-(2-fluoroethoxy)pyrrolidine-1-carbonyl)benzyl)phthalazin-1(2H)-one] | –
7 | 3.9 ± 1.2 | increased luminescence | O=C(c1cc(Cc2n[nH]c(=O)c3ccccc23)ccc1F)N1CCC(OCCF)CC1 [Compound 9e, 4-(4-fluoro-3-(4-(2-fluoroethoxy)piperidine-1-carbonyl)benzyl)phthalazin-1(2H)-one] | P-gp substrate status (recombinant human P-gp; authors' conclusion from the P-gp assay): weak substrate for P-gp
8 | 5.6 ± 1.1 | – | O=C(c1cc(Cc2n[nH]c(=O)c3ccccc23)ccc1F)N1CCCC(OCCF)CC1 (stereo not drawn) [Compound 9f, 4-(4-fluoro-3-(4-(2-fluoroethoxy)azepane-1-carbonyl)benzyl)phthalazin-1(2H)-one] | –
9 | 0.6 ± 1.2 | – | O=C(c1cc(Cc2n[nH]c(=O)c3ccccc23)ccc1F)N1CCN(c2ccc(F)cc2)CC1 [Compound 11a, 4-(4-fluoro-3-(4-(4-fluorophenyl)piperazine-1-carbonyl)benzyl)phthalazin-1(2H)-one] | –
10 | 1.3 | increased luminescence | O=C(c1cc(Cc2n[nH]c(=O)c3ccccc23)ccc1F)N1CCC(c2ccc(F)cc2)CC1 [Compound 11b, 4-(4-fluoro-3-(4-(4-fluorophenyl)piperidine-1-carbonyl)benzyl)phthalazin-1(2H)-one] | –
11 | 0.3 | increased luminescence | O=C(c1cc(Cc2n[nH]c(=O)c3ccccc23)ccc1F)N1CC2(C1)CN(c1ccc(F)cc1)C2 [Compound 14, 4-(4-fluoro-3-(6-(4-fluorophenyl)-2,6-diazaspiro[3.3]heptane-2-carbonyl)benzyl)phthalazin-1(2H)-one] | –
12 | – | increased luminescence | [Na+].[Na+].[Na+].[O]=[V]([O-])([O-])[O-] [Na3VO4, reference compound] | –
13 | – | – | O=C(c1cc(Cc2n[nH]c(=O)c3ccccc23)ccc1F)N1CCN(C(=O)C2CC2)CC1 [olaparib] | P-gp substrate status (P-gp): known substrates for P-gp
14 | – | – | C[C@]1(c2nc3c(C(N)=O)cccc3[nH]2)CCCN1 [veliparib] | P-gp substrate status (P-gp): weak P-gp substrates

Row | SMILES | IC50 (PARP-1) [nM] | Luminescence from unmetabolized ATP (P-gp ATPase stimulation or inhibition) (recombinant human P-gp) | further results
15 | O=C(c1cc(Cc2n[nH]c(=O)c3ccccc23)ccc1F)N1CC2(CC(c3ccc(F)cc3)C2)C1 [Compound 17, 4-(4-fluoro-3-(6-(4-fluorophenyl)-2-azaspiro[3.3]heptane-2-carbonyl)benzyl)phthalazin-1(2H)-one] | 2.8 | increased luminescence | –
